What was measured:
[1] = substrate: CCN(CC)c1ccc2nc3ccc(/N=N/c4ccc(N(C)CCCC(=O)NCCNC(=O)[C@H](CCNC(=O)CCCCCN5/C(=C\C=C\C=C\C=C\C6N(CC)c7ccc(S(=O)(=O)O)cc7C6(C)C)C(C)(C)c6cc(S(=O)(=O)[O-])ccc65)NC(=O)[C@H](CC5CCCCC5)NC(=O)N5CCOCC5)cc4)cc3[n+](-c3ccccc3)c2c1; experiment: (§1) Ratio of Kcat/Km for recombinant cathepsin L
How it was run: (§2)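 Active-site-titrated (E-64) recombinant human cathepsins B, L, S and in-house cathepsin K, 10 nM final in pH 6.5 acetate/HEPES buffer with 300 mM NaCl, 0.001% Pluronic and L-cysteine; DMSO-dissolved Cy7/BHQ-3 quenched substrate 0.8–40 µM final (DMSO ≤1%); fluorescence read at 25 °C (λex 710, λem 767 nm); steady-state data fitted by non-linear least squares to Michaelis–Menten with substrate inhibition.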

[2] = substrate: CC(C)(C)OC(=O)NCC[C@H](NC(=O)[C@H](CC1CCCCC1)NC(=O)N1CCOCC1)C(=O)NCCNC(=O)OCC1c2ccccc2-c2ccccc21; experiment: as §1; how it was run: as §2
[3] = substrate: CCN(CC)c1ccc2nc3ccc(/N=N/c4ccc(N(C)CCCC(=O)NCCNC(=O)[C@H](CCNC(=O)CCCCCN5/C(=C\C=C\C=C\C=C\C6N(CC)c7ccc(S(=O)(=O)O)cc7C6(C)C)C(C)(C)c6cc(S(=O)(=O)[O-])ccc65)NC(=O)[C@H](CC5CCCCC5)NC(=O)N5CCOCC5)cc4)cc3[n+](-c3ccccc3)c2c1; experiment: (§3) Activity at recombinant cathepsin L; how it was run: as §2
[4] = substrate: CC(C)(C)OC(=O)NCC[C@H](NC(=O)[C@H](CC1CCCCC1)NC(=O)N1CCOCC1)C(=O)NCCNC(=O)OCC1c2ccccc2-c2ccccc21; experiment: as §3; how it was run: as §2
[5] = substrate: CCN(CC)c1ccc2nc3ccc(/N=N/c4ccc(N(C)CCCC(=O)NCCNC(=O)[C@H](CCNC(=O)CCCCCN5/C(=C\C=C\C=C\C=C\C6N(CC)c7ccc(S(=O)(=O)O)cc7C6(C)C)C(C)(C)c6cc(S(=O)(=O)[O-])ccc65)NC(=O)[C@H](CC5CCCCC5)NC(=O)N5CCOCC5)cc4)cc3[n+](-c3ccccc3)c2c1; experiment: (§4) Ratio of Kcat/Km for recombinant cathepsin S; how it was run: as §2
[6] = substrate: CC(C)(C)OC(=O)NCC[C@H](NC(=O)[C@H](CC1CCCCC1)NC(=O)N1CCOCC1)C(=O)NCCNC(=O)OCC1c2ccccc2-c2ccccc21; experiment: as §4; how it was run: as §2
[7] = substrate: CCN(CC)c1ccc2nc3ccc(/N=N/c4ccc(N(C)CCCC(=O)NCCNC(=O)[C@H](CCNC(=O)CCCCCN5/C(=C\C=C\C=C\C=C\C6N(CC)c7ccc(S(=O)(=O)O)cc7C6(C)C)C(C)(C)c6cc(S(=O)(=O)[O-])ccc65)NC(=O)[C@H](CC5CCCCC5)NC(=O)N5CCOCC5)cc4)cc3[n+](-c3ccccc3)c2c1; experiment: (§5) Activity at recombinant cathepsin S; how it was run: as §2
[8] = substrate: CC(C)(C)OC(=O)NCC[C@H](NC(=O)[C@H](CC1CCCCC1)NC(=O)N1CCOCC1)C(=O)NCCNC(=O)OCC1c2ccccc2-c2ccccc21; experiment: as §5; how it was run: as §2
[9] = substrate: CC(C)(C)OC(=O)NCC[C@H](NC(=O)[C@H](CC1CCCCC1)NC(=O)N1CCOCC1)C(=O)NCCNC(=O)OCC1c2ccccc2-c2ccccc21; experiment: Activity at recombinant cathepsin K; how it was run: as §2
[10] = substrate: CC(C)(C)OC(=O)NCC[C@H](NC(=O)[C@H](CC1CCCCC1)NC(=O)N1CCOCC1)C(=O)NCCNC(=O)OCC1c2ccccc2-c2ccccc21; experiment: Ratio of Kcat/Km for recombinant cathepsin K; how it was run: as §2

B1: Procathepsin L (Homo sapiens), P07711 (protein)
chain: MNPTLILAAFCLGIASATLTFDHSLEAQWTKWKAMHNRLYGMNEEGWRRAVWEKNMKMIELHNQEYREGKHSFTMAMNAFGDMTSEEFRQVMNGFQNRKPRKGKVFQEPLFYEAPRSVDWREKGYVTPVKNQGQCGSCWAFSATGALEGQMFRKTGRLISLSEQNLVDCSGPQGNEGCNGGLMDYAFQYVQDNGGLDSEESYPYEATEESCKYNPKYSVANDTGFVDIPKQEKALMKAVATVGPISVAIDAGHESFLFYKEGIYFEPDCSSEDMDHGVLVVGYGFESTESDNNKYWLVKNSWGEEWGMGGYVKMAKDRRNHCGIASAASYPTV
B1 gave a kcat/Km [1] of 187 M⁻¹ s⁻¹, a kcat/Km [2] of 7070 M⁻¹ s⁻¹ and a Km [3] of 280 µM. It also gave a Km [4] of 840 µM.

B2: Cathepsin S (Homo sapiens), P25774 (protein)
chain: MKRLVCVLLVCSSAVAQLHKDPTLDHHWHLWKKTYGKQYKEKNEEAVRRLIWEKNLKFVMLHNLEHSMGMHSYDLGMNHLGDMTSEEVMSLMSSLRVPSQWQRNITYKSNPNRILPDSVDWREKGCVTEVKYQGSCGACWAFSAVGALEAQLKLKTGKLVSLSAQNLVDCSTEKYGNKGCNGGFMTTAFQYIIDNKGIDSDASYPYKAMDQKCQYDSKYRAATCSKYTELPYGREDVLKEAVANKGPVSVGVDARHPSFFLYRSGVYYEPSCTQNVNHGVLVVGYGDLNGKEYWLVKNSWGHNFGEEGYIRMARNKGNHCGIASFPSYPEI
With B2 the kcat/Km [5] was 14200 M⁻¹ s⁻¹, the kcat/Km [6] was 15100 M⁻¹ s⁻¹ and the Km [7] was 25 µM. It also gave a Km [8] of 1.3 µM.

B3: Cathepsin K (Homo sapiens), P43235 (protein)
chain: MWGLKVLLLPVVSFALYPEEILDTHWELWKKTHRKQYNNKVDEISRRLIWEKNLKYISIHNLEASLGVHTYELAMNHLGDMTSEEVVQKMTGLKVPLSHSRSNDTLYIPEWEGRAPDSVDYRKKGYVTPVKNQGQCGSCWAFSSVGALEGQLKKKTGKLLNLSPQNLVDCVSENDGCGGGYMTNAFQYVQKNRGIDSEDAYPYVGQEESCMYNPTGKAAKCRGYREIPEGNEKALKRAVARVGPVSVAIDASLTSFQFYSKGVYYDESCNSDNLNHAVLAVGYGIQKGNKHWIIKNSWGENWGNKGYILMARNKNNACGIANLASFPKM
With B3 the Km [9] was 89 µM and the kcat/Km [10] was 187 M⁻¹ s⁻¹.
